High-throughput results as filed in PubChem.
Beta2AR agonist: activates human beta-2 adrenergic receptor causing internalization | Am2.2-beta2AR cells, FAP receptor internalization, flow cytometry | response, % (concentration not given with the values) | 0.43% of 340,000 active | AID 504454;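 active means response above a set limit, near 3 SD of response in nonfluorescent compounds, cut at about 42% in these data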
CCR6 antagonist: CCR6 (human) receptor antagonism; CHO-K1 CCR6 PathHunter beta-arrestin, luminescence, CCL20-stimulated; P51684; inhibition, % at 20 µM; 0.49% of 340,000 active;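 active means compounds whose inhibition of the agonist-driven luminescence signal at 20 µM reaches about 50%, limit read from the data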;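 further: cells stimulated with CCL20 at 14 nM final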
PfG6PD inh: PfG6PD (Plasmodium falciparum) enzyme inhibition; inhibition, % at 20 µM; PfGluPho enzyme, NADPH resazurin-diaphorase fluorescence; 0.78% of 350,000 active;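 active means inhibition reaching at least a set limit at 20 µM in the primary screen, cut at about 59% in these data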
CXCR6 block: blocks human CXCR6 beta-arrestin recruitment; 0.36% of 360,000 active; inhibition, % at 20 µM; CHO-K1 PathHunter CXCR6 beta-arrestin, luminescence; O00574; in the data active means inhibition above about 34%, passing the limit was not always enough;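 further: antagonist mode with CXCL16 agonist at 10 nM final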
Target sequence (O00574 whole entry, looked up): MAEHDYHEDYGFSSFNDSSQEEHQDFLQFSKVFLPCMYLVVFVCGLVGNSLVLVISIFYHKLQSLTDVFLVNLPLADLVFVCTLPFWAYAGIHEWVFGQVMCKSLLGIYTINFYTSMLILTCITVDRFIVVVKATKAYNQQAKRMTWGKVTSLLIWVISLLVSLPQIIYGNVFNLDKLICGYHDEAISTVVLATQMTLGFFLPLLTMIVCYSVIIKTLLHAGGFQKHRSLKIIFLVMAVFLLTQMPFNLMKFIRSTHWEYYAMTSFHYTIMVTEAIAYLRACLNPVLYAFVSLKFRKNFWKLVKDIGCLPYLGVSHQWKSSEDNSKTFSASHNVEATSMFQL
APJ ag: activates the human apelin receptor APJ; P35414; CHO-K1 APJ PathHunter beta-arrestin, luminescence; 0% DMSO wells, 100% apelin; activation, % at 20 µM; 0.11% of 330,000 active; AID 2520;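 active means activation more than six SD over the plate average, tested at 20 µM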
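Assay system: CHO-K1 APJ beta-arrestin complementation cell line / Compound: single test compound dose, 20 µM final, 1% DMSO / Times: overnight seeding, 90 min compound at 25 °C, 1 h detection / Technique: beta-gal luminescence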
APJ antag: antagonists of human APJ apelin receptor; CHO-K1 APJ beta-arrestin complementation, luminescence; P35414; inhibition, % at 20 µM; 0.32% of 330,000 active;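 active means inhibition above about 40% at 20 µM, limit read from the data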;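 further: cells challenged with 10 nM apelin-13 agonist together with compound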
PfG6PD confirm: PfG6PD inhibition, single-dose confirmed. inhibition, % at 20 µM. 34% of 2,400 active. shares compounds with PfG6PD inh. recombinant PfGluPho, NADPH-diaphorase-resazurin fluorescence;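 active means inhibition of at least 50% at 20 µM in any single replicate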
Diaphorase 10uM: counter-screen for P. falciparum G6PD inhibitors: diaphorase inhibitors, oxidizers; inhibition, % at 20 µM; shares compounds with PfG6PD inh; diaphorase-coupled resazurin reduction, fluorescence, NADPH 10 uM; 39% of 820 active;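 active means average inhibition reaching 50% or more with the compound at 20 µM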;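 further: resorufin red fluorescence formed as diaphorase reduces resazurin using NADPH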
Diaphorase 30uM: inhibits diaphorase or oxidizes, flagging false PfG6PD hits. shares compounds with PfG6PD inh. Diaphorase/resazurin coupled assay, resorufin fluorescence, 30 uM NADPH. inhibition, % at 20 µM. 29% of 820 active. AID 504863;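 active means inhibition averaging 50% or more, tested at 20 µM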
Large screens that a line does not name were inactive (follow-up assays come after a bar, where shown); ! = not active in a repeat. Rows were chosen to be rich in hits. Some 1.7% of all compounds tested hit in one or more screens of this group.

CC(Nc1ccc(N2CCOCC2)cc1)C(=O)N1c2ccccc2CC1C (stereo unspecified)	PfG6PD inh 69 | PfG6PD confirm inactive
CCNC(=O)/C(C#N)=C/c1c(N(Cc2ccccc2)Cc2ccccc2)nc2ccccn2c1=O	none
CC(C)C[C@H]1CNC(=O)C(=O)N1C[C@@H]1CCCN1C[C@H](Cc1ccccc1)N1C[C@H](Cc2ccccc2)N(CCc2ccccc2)C(=O)C1=O	none (no result: Beta2AR agonist, CCR6 antagonist, PfG6PD inh, APJ ag, APJ antag)
COC1(OC)C=CC(=O)C=C1NC(=O)c1ccccc1OC(C)=O	PfG6PD inh 62.7 | PfG6PD confirm 63.9 | Diaphorase 10uM inactive | Diaphorase 30uM inactive
COCCNC(=O)C1(C)CCCN(C(=O)c2ccccc2OC(F)(F)F)C1 (stereo unspecified)	none (no result: Beta2AR agonist, CCR6 antagonist, PfG6PD inh, APJ ag, APJ antag)
CC(C)c1ccc(NC(=O)C2Cc3c(-c4ccc5c(c4)OCO5)ccnc3O2)cc1 (stereo unspecified)	none (no result: Beta2AR agonist, CCR6 antagonist, PfG6PD inh, APJ ag, APJ antag)
Cc1ccc(S(=O)(=O)N(C)CC(=O)N2CCN(Cc3ccccc3)CC2)cc1	none
O=C(NCc1ccncc1)c1cccc(S(=O)(=O)N2CCc3ccccc32)c1	none (no result: APJ ag, APJ antag)
Cc1ccc(NC(=S)N(CCN(C)C)Cc2cccs2)c(C)c1	PfG6PD inh 61 | PfG6PD confirm inactive
COc1ccc(-c2nc3ccc([N+](=O)[O-])cc3[nH]2)cc1	PfG6PD inh 109.5 (no result: APJ ag, APJ antag) | PfG6PD confirm inactive
C[C@H](CO)N1C[C@H](C)[C@@H](CN(C)C)Oc2c(NS(=O)(=O)c3ccc(F)cc3)cccc2C1=O	none
Cc1ccc(Cc2c(-c3ccc(Cl)cc3)nc3cc(C)ccn23)cc1	PfG6PD inh 96.3 (no result: Beta2AR agonist, CCR6 antagonist, APJ ag, APJ antag) | PfG6PD confirm inactive
COCCNC(=O)C(c1ccc(F)cc1)N(C(=O)CCC(=O)Nc1ccccn1)C1CCCCC1 (stereo unspecified)	none
Brc1ccc(C2C3=C(Nc4ncnn42)c2ccccc2OC3c2ccncc2)cc1 (stereo unspecified)	PfG6PD inh 83.0 | PfG6PD confirm 53.7 | Diaphorase 10uM 51.6 | Diaphorase 30uM 57.4
N#CC1=C2SCN(Cc3ccco3)CN2C(=O)CC1c1cccc2ccccc12 (stereo unspecified)	PfG6PD inh 63.0 | PfG6PD confirm inactive
O=C(COC(=O)c1ccccn1)c1ccc([N+](=O)[O-])cc1	PfG6PD inh 62.8 | PfG6PD confirm inactive
CCN1CCN(Cc2ccc(NC(=O)c3ccc(C)c(/C=C/c4cnc(Nc5cc(N6CCNCC6)nc(C)n5)cn4)c3)cc2C(F)(F)F)CC1	PfG6PD inh 66.4! | PfG6PD confirm inactive
Cc1ccc(C(=O)NCC(=O)NCC(=O)OCC(=O)c2ccc([N+](=O)[O-])cc2)cc1	PfG6PD inh 63.3 | PfG6PD confirm 62.4 | Diaphorase 10uM inactive | Diaphorase 30uM inactive
Cc1cc(Br)ccc1N=C1C(=O)Nc2ccccc21	none
CCOc1ccc(S(=O)(=O)NCc2ccccc2Cl)cc1C(N)=O	PfG6PD inh 74.8 | PfG6PD confirm inactive
CC(=O)c1cccc(OCC(=O)c2cc(C)n(-c3cc(C)on3)c2C)c1	PfG6PD inh 117 | PfG6PD confirm 62 | Diaphorase 10uM 62 | Diaphorase 30uM 55
COC(=O)c1ccccc1NC1=C/C(=N\S(=O)(=O)c2cccs2)c2ccccc2C1=O	CCR6 antagonist 54.0, PfG6PD inh 101.0, CXCR6 block 42.5 | PfG6PD confirm 66.7 | Diaphorase 10uM inactive | Diaphorase 30uM inactive
O=C(C[n+]1cccc(NC(=O)c2ccccc2)c1)c1ccccc1	none
Oc1ccc(NCc2cccc(OCc3ccc(F)cc3)c2)cc1	none
CCOc1ccc(S(=O)(=O)N2CCOCC2)cc1NC(=O)Cc1c(F)cccc1Cl	none
O=C(NCc1ccccn1)[C@@H]1CCCN1C(=O)[C@@H]1CCCN1C(=O)c1cccc2ccccc12	none (no result: Beta2AR agonist, CCR6 antagonist, PfG6PD inh, APJ ag, APJ antag)
CC(C)Oc1ccccc1C1CC(=O)Nc2cc3c(cc21)OCO3 (stereo unspecified)	PfG6PD inh 80.5 | PfG6PD confirm inactive
